Laboratory results taken from ChEMBL document CHEMBL1921722, “In vitro and in vivo evaluation of select kahalalide F analogs with antitumor and antifungal activities” (Bioorg Med Chem, 2011).
≈ marks a conversion by molar mass, not a printed value.

Columns and labels:
OVCAR-8 = test: Cytotoxicity against human OVCAR8 cells assessed as cell growth at 800 nM by sulforhodamine B assay relative to control; assay type: functional; details: read-out: Activity
MDA-MB-435 = test: Cytotoxicity against human MDA-MB-435 cells assessed as cell growth at 80 uM by sulforhodamine B assay relative to control; assay type: functional; details: read-out: Activity
KM12 = test: Cytotoxicity against human KM12 cells assessed as cell growth at 80 nM by sulforhodamine B assay relative to control; assay type: functional; details: read-out: Activity
SK-MEL-5 [1] = test: Cytotoxicity against human SK-MEL-5 cells assessed as cell growth at 8 nM by sulforhodamine B assay relative to control; assay type: functional; details: read-out: Activity
UO-31 [2] = test: Cytotoxicity against human UO31 cells by sulforhodamine B assay; assay type: functional
How it was run: (§1)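 NCI Developmental Therapeutics Program 60-cell-line human tumor panel screen, run at NCI. A single-concentration pre-screen was followed by a five-concentration dose-response in 10-fold steps. GI50 is the concentration that reduces growth of treated cells to half that of untreated control cells. TGI is the concentration that completely halts growth.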

BT-549 [3] = test: Cytotoxicity against human BT549 cells assessed as cell growth at 8 uM by sulforhodamine B assay relative to control; assay type: functional; details: read-out: Activity
How it was run: (§2)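 Run at NCI in the DTP 60-cell-line human tumor panel by standard procedure. Compounds were first screened at a single concentration, then tested at five tenfold-spaced concentrations. GI50 is the concentration reducing treated-cell growth to half that of untreated controls; TGI is the concentration completely halting growth.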

A498 = test: Cytotoxicity against human A498 cells assessed as cell growth at 80 nM by sulforhodamine B assay relative to control; assay type: functional; details: read-out: Activity; how it was run: as §2
A549 = test: Cytotoxicity against human A549 cells assessed as cell growth at 8 uM by sulforhodamine B assay relative to control; assay type: functional; details: read-out: Activity; how it was run: as §2
SK-MEL-28 = test: Cytotoxicity against human SK-MEL-28 cells assessed as cell growth at 8 uM by sulforhodamine B assay relative to control; assay type: functional; details: read-out: Activity
NCI/ADR-RES = test: Cytotoxicity against human NCI/ADR-RES cells assessed as cell growth at 80 uM by sulforhodamine B assay relative to control; assay type: functional; details: read-out: Activity
UACC-62 = test: Cytotoxicity against human UACC62 cells assessed as cell growth at 80 uM by sulforhodamine B assay relative to control; assay type: functional; details: read-out: Activity
SNB-19 = test: Cytotoxicity against human SNB19 cells by sulforhodamine B assay; assay type: functional; how it was run: as §1
SF-295 = test: Cytotoxicity against human SF295 cells assessed as cell growth at 80 uM by sulforhodamine B assay relative to control; assay type: functional; details: read-out: Activity
786-0 [4] = test: Cytotoxicity against human 786-0 cells assessed as cell growth at 80 nM by sulforhodamine B assay relative to control; assay type: functional; details: read-out: Activity; how it was run: as §2
HCT-15 = test: Cytotoxicity against human HCT15 cells assessed as cell growth at 800 nM by sulforhodamine B assay relative to control; assay type: functional; details: read-out: Activity
NCI-H23 = test: Cytotoxicity against human NCI-H23 cells assessed as cell growth at 8 nM by sulforhodamine B assay relative to control; assay type: functional; details: read-out: Activity
SW-620 = test: Cytotoxicity against human SW620 cells assessed as cell growth at 80 uM by sulforhodamine B assay relative to control; assay type: functional; details: read-out: Activity
SF-268 = test: Cytotoxicity against human SF268 cells by sulforhodamine B assay; assay type: functional
786-0 [5] = test: Cytotoxicity against human 786-0 cells assessed as cell growth at 8 uM by sulforhodamine B assay relative to control; assay type: functional; details: read-out: Activity; how it was run: as §2
MOLT-4 = test: Cytotoxicity against human MOLT4 cells assessed as cell growth at 80 uM by sulforhodamine B assay relative to control; assay type: functional; details: read-out: Activity
Malme-3M = test: Cytotoxicity against human MALME-3M cells by sulforhodamine B assay; assay type: functional; how it was run: as §1
SR = test: Cytotoxicity against human SR cells assessed as cell growth at 8 nM by sulforhodamine B assay relative to control; assay type: functional; details: read-out: Activity
[6] = Acute toxicity in ip dosed athymic nude mouse assessed as mortality after 24 days; assay type: organism-based; details: in vivo
How it was run: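 Female athymic nude mice, non-tumored; single IP injection, one mouse per dose level, 400, 200 and 100 mg/kg first, then 50, 25 and 12.5 mg/kg. Dose volume 0.1 ml/10 g body weight. Body weight and survival monitored; animals sacrificed on >20% weight loss or other significant toxicity.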

ACHN = test: Cytotoxicity against human ACHN cells assessed as cell growth at 800 nM by sulforhodamine B assay relative to control; assay type: functional; details: read-out: Activity; how it was run: as §2
NCI-H226 [7] = test: Cytotoxicity against human NCI-H226 cells assessed as cell growth at 8 uM by sulforhodamine B assay relative to control; assay type: functional; details: read-out: Activity
HOP-62 [8] = test: Cytotoxicity against human HOP62 cells by sulforhodamine B assay; assay type: functional
How it was run: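 Run by the NCI Developmental Therapeutics Program on its 60-line human tumour cell panel using the standard procedure. Compounds went through a single-concentration prescreen first, and those active by NCI criteria went on to a five-concentration growth-inhibition test. GI50 is the concentration that cuts growth of treated cells to half that of untreated control cells.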

NCI-H322M = test: Cytotoxicity against human NCI-H322M cells assessed as cell growth at 8 uM by sulforhodamine B assay relative to control; assay type: functional; details: read-out: Activity
SK-MEL-5 [9] = test: Cytotoxicity against human SK-MEL-5 cells assessed as cell growth at 800 nM by sulforhodamine B assay relative to control; assay type: functional; details: read-out: Activity
U-251 = test: Cytotoxicity against human U251 cells by sulforhodamine B assay; assay type: functional; how it was run: as §1
RXF 393 = test: Cytotoxicity against human RXF393 cells assessed as cell growth at 8 uM by sulforhodamine B assay relative to control; assay type: functional; details: read-out: Activity
NCI-H226 [10] = test: Cytotoxicity against human NCI-H226 cells by sulforhodamine B assay; assay type: functional; how it was run: as §1
Hs-578T = test: Cytotoxicity against human Hs578T cells by sulforhodamine B assay; assay type: functional; how it was run: as §1
HT-29 = test: Cytotoxicity against human HT-29 cells assessed as cell growth at 80 nM by sulforhodamine B assay relative to control; assay type: functional; details: read-out: Activity
Aspergillus fumigatus = test: Antimicrobial activity against Aspergillus fumigatus ATCC 90906 by CLSI method; assay type: functional, organism-based
BT-549 [11] = test: Cytotoxicity against human BT549 cells assessed as cell growth at 80 nM by sulforhodamine B assay relative to control; assay type: functional; details: read-out: Activity; how it was run: as §2
UO-31 [12] = test: Cytotoxicity against human UO31 cells assessed as cell growth at 800 nM by sulforhodamine B assay relative to control; assay type: functional; details: read-out: Activity
HOP-62 [13] = test: Cytotoxicity against human HOP62 cells assessed as cell growth at 80 nM by sulforhodamine B assay relative to control; assay type: functional; details: read-out: Activity

Question: With `C/C=C1\NC(=O)[C@H](Cc2ccccc2)NC(=O)[C@@H](C(C)C)NC(=O)[C@@H]([C@@H](C)CC)NC(=O)[C@H](NC(=O)[C@H](NC(=O)[C@H](CCCNCc2ccc(F)c(C)c2)NC(=O)[C@H]2CCCN2C(=O)[C@H](NC(=O)[C@@H](NC(=O)[C@@H](NC(=O)[C@H](NC(=O)CCCC(C)C)C(C)C)[C@@H](C)O)C(C)C)C(C)C)[C@@H](C)CC)[C@@H](C)OC(=O)[C@H](C(C)C)NC1=O` as the compound, how does the growth at 0.8 µM (OVCAR-8) read?
Answer: 92%

Question: And the growth at 80 µM (MDA-MB-435)?
Answer: -36%

Question: And the growth at 0.08 µM (KM12)?
Answer: 98%

Question: And the growth at 0.008 µM (SK-MEL-5 [1])?
Answer: 99%

Question: And the GI50 (UO-31 [2])?
Answer: 1.32 µM

Question: And the TGI (UO-31 [2]; read-out: pTGI (converted))?
Answer: 2.63 µM

Question: And the growth at 8 µM (BT-549 [3])?
Answer: -88%

Question: And the growth at 0.08 µM (A498)?
Answer: 108%

Question: And the growth at 8 µM (A549)?
Answer: -64%

Question: And the growth at 8 µM (SK-MEL-28)?
Answer: -83%

Question: What about the growth at 80 µM (NCI/ADR-RES) of the same compound?
Answer: -60%

Question: And the growth at 80 µM (UACC-62)?
Answer: -91%

Question: And the GI50 (SNB-19)?
Answer: 1.29 µM

Question: What about the LC50 (concentration killing 50% of cells) (SNB-19) of the same compound?
Answer: 4.79 µM

Question: And the TGI (SNB-19; read-out: pTGI (converted))?
Answer: 2.45 µM

Question: And the growth at 80 µM (SF-295)?
Answer: -35%

Question: And the growth at 0.08 µM (786-0 [4])?
Answer: 97%

Question: And the growth at 0.8 µM (HCT-15)?
Answer: -35%

Question: And the growth at 0.008 µM (NCI-H23)?
Answer: 102%

Question: And the growth at 80 µM (SW-620)?
Answer: -80%

Question: What about the GI50 (SF-268) of the same compound?
Answer: 0.955 µM

Question: What about the growth at 8 µM (786-0 [5]) of the same compound?
Answer: -99%

Question: And the growth at 80 µM (MOLT-4)?
Answer: 9%

Question: And the GI50 (Malme-3M)?
Answer: 1.48 µM

Question: What about the growth at 0.008 µM (SR) of the same compound?
Answer: 90%

Question: And the MTD at 576 h [6]?
Answer: 12.5 mg/kg

Question: What about the growth at 0.8 µM (ACHN) of the same compound?
Answer: 81%

Question: And the growth at 8 µM (NCI-H226 [7])?
Answer: -64%

Question: And the GI50 (HOP-62 [8])?
Answer: 1.2 µM

Question: What about the LC50 (HOP-62 [8]) of the same compound?
Answer: 4.37 µM

Question: And the TGI (HOP-62 [8]; read-out: pTGI (converted))?
Answer: 2.29 µM

Question: And the growth at 8 µM (NCI-H322M)?
Answer: -95%

Question: What about the growth at 0.8 µM (SK-MEL-5 [9]) of the same compound?
Answer: 83%

Question: What about the GI50 (U-251) of the same compound?
Answer: 0.363 µM

Question: And the LC50 (U-251)?
Answer: 3.16 µM

Question: What about the TGI (U-251; read-out: pTGI (converted)) of the same compound?
Answer: 1.26 µM

Question: And the growth at 8 µM (RXF 393)?
Answer: -61%

Question: And the GI50 (NCI-H226 [10])?
Answer: 1.48 µM

Question: What about the TGI (NCI-H226 [10]; read-out: pTGI (converted)) of the same compound?
Answer: 3.02 µM

Question: What about the LC50 (Hs-578T) of the same compound?
Answer: > 75.9 µM

Question: What about the GI50 (Hs-578T; read-out: GI50) of the same compound?
Answer: 0.217 µM

Question: What about the TGI (Hs-578T; read-out: TGI) of the same compound?
Answer: 0.665 µM

Question: And the GI50 (Hs-578T; read-out: pGI50 (converted))?
Answer: 0.219 µM

Question: And the TGI (Hs-578T; read-out: pTGI (converted))?
Answer: 0.661 µM

Question: What about the growth at 0.08 µM (HT-29) of the same compound?
Answer: 102%

Question: And the IC50 (Aspergillus fumigatus)?
Answer: 3.09 µM

Question: And the MFC (Aspergillus fumigatus)?
Answer: 10 µM (≈ 16 µg/mL)

Question: And the MIC (Aspergillus fumigatus)?
Answer: 10 µM (≈ 16 µg/mL)

Question: And the growth at 0.08 µM (BT-549 [11])?
Answer: 76%

Question: And the growth at 0.8 µM (UO-31 [12])?
Answer: 92%

Question: And the growth at 0.08 µM (HOP-62 [13])?
Answer: 102%
